Assays:
[1] = biological target: Collagenase 3 (Homo sapiens, UniProt P45452); assay: Inhibition of full-length recombinant human MMP-13 assessed as bovine type-2 collagen hydrolysis after 22 hrs by fluorescence assay
[2] = biological target: T1, Cytochrome P450 2C8 (Homo sapiens, UniProt P10632); assay: Inhibition of CYP2C8 (unknown origin) using amodiaquine substrate; assay type: ADME
T1 sequence (P10632 whole entry): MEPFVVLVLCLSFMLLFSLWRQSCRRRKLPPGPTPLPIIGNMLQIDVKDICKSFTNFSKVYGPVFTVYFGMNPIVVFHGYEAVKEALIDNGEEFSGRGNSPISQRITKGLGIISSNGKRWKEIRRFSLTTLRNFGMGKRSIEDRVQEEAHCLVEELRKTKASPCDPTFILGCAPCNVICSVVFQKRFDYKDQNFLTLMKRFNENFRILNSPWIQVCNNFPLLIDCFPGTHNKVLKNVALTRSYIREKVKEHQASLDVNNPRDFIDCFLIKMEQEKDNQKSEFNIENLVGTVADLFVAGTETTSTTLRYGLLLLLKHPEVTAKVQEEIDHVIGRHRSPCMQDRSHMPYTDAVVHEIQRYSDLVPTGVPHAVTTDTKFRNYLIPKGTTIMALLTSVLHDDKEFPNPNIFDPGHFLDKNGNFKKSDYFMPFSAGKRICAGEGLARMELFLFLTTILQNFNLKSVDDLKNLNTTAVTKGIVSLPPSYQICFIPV
Outline: (§1)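 Human liver microsomes with probe substrate and an NADPH-regenerating system in 0.1 M potassium phosphate pH 7.4 at 37 °C, run in duplicate. Inhibitor at 0–20 μM (0–2.5 μM for one compound), eight concentrations. Reactions were stopped with acetonitrile/formic acid containing isotope-labelled internal standard, and metabolite area ratios were compared with and without inhibitor. IC50 was taken by linear interpolation between bracketing concentrations.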

[3] = biological target: T2, Cathepsin K (Homo sapiens) (UniProt P43235); assay: Inhibition of recombinant human cathepsin K using HHQKLVFFAE substrate at up to 20 uM after 3 hrs
T2 sequence (whole entry): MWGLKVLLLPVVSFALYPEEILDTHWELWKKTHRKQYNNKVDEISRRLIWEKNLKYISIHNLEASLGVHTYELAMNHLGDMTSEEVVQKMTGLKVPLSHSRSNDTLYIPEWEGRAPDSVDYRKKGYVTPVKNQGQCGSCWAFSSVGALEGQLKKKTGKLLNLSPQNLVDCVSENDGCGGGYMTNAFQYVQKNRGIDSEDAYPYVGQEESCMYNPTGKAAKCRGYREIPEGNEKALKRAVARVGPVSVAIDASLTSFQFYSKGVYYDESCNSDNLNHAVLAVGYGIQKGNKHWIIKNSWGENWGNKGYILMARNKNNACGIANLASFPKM
Outline: (§2)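 Outsourced microfluidic protease panel. Compound was preincubated with each protease for 30 min at 25 °C, then peptide substrate was added for 3 h at 25 °C and quenched with SDS/EDTA/iodoacetate. Substrate-to-product conversion was measured on LabChip. Compounds were tested singly in a 12-point 3-fold dilution series, top 20 μM (5 μM for two reference compounds).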

[4] = biological target: Beta-secretase 1 (Homo sapiens) (UniProt P56817); assay: Inhibition of recombinant human BACE1 using SEVNLDAEFRKKRR substrate at up to 20 uM after 3 hrs
Outline: as §2

[5] = biological target: Cytochrome P450 2D6 (Homo sapiens, UniProt P10635); assay: Inhibition of CYP2D6 (unknown origin) using dextromethophan substrate; assay type: ADME
Outline: as §1

[6] = biological target: T3, Caspase-6 (Homo sapiens) (UniProt P55212); assay: Inhibition of recombinant human caspase 6 using VEHDGG substrate at up to 20 uM after 3 hrs
T3 sequence (whole entry): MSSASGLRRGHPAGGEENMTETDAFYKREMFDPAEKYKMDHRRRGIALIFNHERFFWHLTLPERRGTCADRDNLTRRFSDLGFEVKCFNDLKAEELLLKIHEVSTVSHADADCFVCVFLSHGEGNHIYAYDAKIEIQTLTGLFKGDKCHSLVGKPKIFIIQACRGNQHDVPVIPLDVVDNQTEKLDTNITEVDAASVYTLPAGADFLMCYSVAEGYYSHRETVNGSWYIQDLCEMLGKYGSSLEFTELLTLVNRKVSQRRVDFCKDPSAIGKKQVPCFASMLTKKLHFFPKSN
Outline: as §2

[7] = biological target: Cytochrome P450 2C9 (Homo sapiens, UniProt P11712); assay: Inhibition of CYP2C9 (unknown origin) using diclofenac substrate; assay type: ADME
Outline: as §1

[8] = biological target: Cathepsin S (Homo sapiens) (UniProt P25774); assay: Inhibition of recombinant human cathepsin S using RTLTAK substrate at up to 20 uM after 3 hrs
Outline: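 Each protease was preincubated 30 min at 25 °C with compound in its assay buffer. Peptide substrate was then added and the reaction ran 3 h at 25 °C before quenching with SDS/EDTA/iodoacetate. Substrate-to-product conversion (%) was read by microfluidic electrophoresis. Compounds were tested in singlicate as 12-point 3-fold dilutions from 20 μM to 0.1 nM. IC50 was taken as the concentration giving 50% of no-compound control activity.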

[9] = biological target: T4, Caspase-3 (Homo sapiens) (UniProt P42574); assay: Inhibition of recombinant human caspase 3 using DEVDAA substrate at up to 20 uM after 3 hrs
T4 sequence (whole entry): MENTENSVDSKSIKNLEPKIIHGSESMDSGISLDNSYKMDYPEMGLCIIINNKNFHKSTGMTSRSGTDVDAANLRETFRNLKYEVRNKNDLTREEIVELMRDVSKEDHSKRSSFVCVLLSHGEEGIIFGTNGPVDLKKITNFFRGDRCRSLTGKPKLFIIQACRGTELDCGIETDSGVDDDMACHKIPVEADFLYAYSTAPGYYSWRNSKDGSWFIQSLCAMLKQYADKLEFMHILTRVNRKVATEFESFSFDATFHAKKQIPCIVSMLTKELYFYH
Outline: as §2

[10] = biological target: T5, Caspase-5 (Homo sapiens) (UniProt P51878); assay: Inhibition of recombinant human caspase 5 using LEHDGP substrate at up to 20 uM after 3 hrs
T5 sequence (whole entry): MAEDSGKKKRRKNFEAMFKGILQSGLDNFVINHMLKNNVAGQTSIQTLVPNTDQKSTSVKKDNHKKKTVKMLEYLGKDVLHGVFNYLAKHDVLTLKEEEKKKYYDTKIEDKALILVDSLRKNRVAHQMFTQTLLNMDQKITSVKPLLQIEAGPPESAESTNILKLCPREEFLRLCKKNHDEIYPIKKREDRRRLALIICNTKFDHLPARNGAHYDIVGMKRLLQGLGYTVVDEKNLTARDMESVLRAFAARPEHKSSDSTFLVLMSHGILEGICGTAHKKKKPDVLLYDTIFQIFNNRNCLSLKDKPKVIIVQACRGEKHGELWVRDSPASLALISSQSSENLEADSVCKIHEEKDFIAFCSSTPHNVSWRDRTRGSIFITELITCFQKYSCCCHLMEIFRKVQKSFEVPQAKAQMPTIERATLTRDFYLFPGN
Outline: as §2

[11] = biological target: Angiotensin-converting enzyme (Homo sapiens) (UniProt P12821); assay: Inhibition of recombinant human ACE using RPFNYLAK substrate up to 20 uM
Outline: as §2

[12] = biological target: Matrix metalloproteinase-9 (Homo sapiens) (UniProt P14780); assay: Inhibition of recombinant human MMP-9 using GRIGFL substrate up to 20 uM
Outline: as §2

Cytochrome P450 2C9, sequence (P11712 whole entry): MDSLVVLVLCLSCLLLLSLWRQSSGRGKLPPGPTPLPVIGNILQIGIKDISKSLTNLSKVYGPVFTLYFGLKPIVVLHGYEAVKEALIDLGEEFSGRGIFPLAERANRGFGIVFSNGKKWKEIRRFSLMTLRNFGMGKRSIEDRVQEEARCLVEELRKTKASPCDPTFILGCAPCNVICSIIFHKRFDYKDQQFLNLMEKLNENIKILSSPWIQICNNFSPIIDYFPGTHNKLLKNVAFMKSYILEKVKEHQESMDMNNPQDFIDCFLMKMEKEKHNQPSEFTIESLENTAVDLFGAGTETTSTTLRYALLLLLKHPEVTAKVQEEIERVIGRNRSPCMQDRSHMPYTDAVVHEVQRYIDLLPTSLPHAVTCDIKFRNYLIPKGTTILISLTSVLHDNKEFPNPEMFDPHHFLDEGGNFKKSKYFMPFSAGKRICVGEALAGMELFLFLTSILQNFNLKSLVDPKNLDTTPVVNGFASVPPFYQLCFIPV
Beta-secretase 1 (Homo sapiens), sequence (P56817 whole entry): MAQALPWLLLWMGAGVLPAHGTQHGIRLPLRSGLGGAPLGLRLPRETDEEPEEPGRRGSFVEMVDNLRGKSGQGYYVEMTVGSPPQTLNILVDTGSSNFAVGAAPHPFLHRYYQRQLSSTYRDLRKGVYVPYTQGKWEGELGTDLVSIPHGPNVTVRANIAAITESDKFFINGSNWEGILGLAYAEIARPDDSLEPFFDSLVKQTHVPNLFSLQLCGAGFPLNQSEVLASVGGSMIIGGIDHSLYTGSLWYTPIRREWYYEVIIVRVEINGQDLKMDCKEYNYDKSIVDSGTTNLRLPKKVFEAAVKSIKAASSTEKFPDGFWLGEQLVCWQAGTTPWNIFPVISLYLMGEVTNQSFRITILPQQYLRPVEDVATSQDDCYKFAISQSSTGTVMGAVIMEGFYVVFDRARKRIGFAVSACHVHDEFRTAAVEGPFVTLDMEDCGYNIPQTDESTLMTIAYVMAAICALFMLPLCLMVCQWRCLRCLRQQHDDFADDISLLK
Cathepsin S (Homo sapiens), sequence (P25774 115-331 limits assumed): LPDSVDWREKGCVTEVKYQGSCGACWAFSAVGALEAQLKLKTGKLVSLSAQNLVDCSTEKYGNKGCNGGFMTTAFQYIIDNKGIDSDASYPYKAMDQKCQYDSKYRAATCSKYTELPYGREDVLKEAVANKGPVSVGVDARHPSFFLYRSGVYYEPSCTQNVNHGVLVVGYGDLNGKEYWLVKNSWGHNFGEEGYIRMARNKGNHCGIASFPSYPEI
Matrix metalloproteinase-9 (Homo sapiens), sequence (P14780 whole entry): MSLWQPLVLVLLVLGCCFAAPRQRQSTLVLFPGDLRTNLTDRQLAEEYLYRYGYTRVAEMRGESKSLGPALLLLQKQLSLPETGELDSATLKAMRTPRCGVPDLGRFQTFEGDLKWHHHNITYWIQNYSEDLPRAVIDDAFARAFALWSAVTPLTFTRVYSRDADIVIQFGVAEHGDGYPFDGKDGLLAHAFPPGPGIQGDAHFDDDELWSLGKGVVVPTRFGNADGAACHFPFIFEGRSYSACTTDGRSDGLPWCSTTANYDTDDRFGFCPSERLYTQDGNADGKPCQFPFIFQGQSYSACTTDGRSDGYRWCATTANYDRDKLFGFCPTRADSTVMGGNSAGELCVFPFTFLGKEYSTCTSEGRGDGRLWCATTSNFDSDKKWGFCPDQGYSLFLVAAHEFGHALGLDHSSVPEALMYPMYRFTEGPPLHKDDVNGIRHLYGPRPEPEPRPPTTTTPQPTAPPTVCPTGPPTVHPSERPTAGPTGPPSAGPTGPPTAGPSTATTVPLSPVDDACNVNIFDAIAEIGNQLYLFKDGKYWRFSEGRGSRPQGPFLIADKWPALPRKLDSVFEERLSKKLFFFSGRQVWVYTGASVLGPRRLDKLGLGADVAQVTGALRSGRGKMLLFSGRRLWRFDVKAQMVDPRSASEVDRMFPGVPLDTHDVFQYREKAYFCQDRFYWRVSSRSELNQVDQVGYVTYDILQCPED
Angiotensin-converting enzyme (Homo sapiens), sequence (P12821 whole entry): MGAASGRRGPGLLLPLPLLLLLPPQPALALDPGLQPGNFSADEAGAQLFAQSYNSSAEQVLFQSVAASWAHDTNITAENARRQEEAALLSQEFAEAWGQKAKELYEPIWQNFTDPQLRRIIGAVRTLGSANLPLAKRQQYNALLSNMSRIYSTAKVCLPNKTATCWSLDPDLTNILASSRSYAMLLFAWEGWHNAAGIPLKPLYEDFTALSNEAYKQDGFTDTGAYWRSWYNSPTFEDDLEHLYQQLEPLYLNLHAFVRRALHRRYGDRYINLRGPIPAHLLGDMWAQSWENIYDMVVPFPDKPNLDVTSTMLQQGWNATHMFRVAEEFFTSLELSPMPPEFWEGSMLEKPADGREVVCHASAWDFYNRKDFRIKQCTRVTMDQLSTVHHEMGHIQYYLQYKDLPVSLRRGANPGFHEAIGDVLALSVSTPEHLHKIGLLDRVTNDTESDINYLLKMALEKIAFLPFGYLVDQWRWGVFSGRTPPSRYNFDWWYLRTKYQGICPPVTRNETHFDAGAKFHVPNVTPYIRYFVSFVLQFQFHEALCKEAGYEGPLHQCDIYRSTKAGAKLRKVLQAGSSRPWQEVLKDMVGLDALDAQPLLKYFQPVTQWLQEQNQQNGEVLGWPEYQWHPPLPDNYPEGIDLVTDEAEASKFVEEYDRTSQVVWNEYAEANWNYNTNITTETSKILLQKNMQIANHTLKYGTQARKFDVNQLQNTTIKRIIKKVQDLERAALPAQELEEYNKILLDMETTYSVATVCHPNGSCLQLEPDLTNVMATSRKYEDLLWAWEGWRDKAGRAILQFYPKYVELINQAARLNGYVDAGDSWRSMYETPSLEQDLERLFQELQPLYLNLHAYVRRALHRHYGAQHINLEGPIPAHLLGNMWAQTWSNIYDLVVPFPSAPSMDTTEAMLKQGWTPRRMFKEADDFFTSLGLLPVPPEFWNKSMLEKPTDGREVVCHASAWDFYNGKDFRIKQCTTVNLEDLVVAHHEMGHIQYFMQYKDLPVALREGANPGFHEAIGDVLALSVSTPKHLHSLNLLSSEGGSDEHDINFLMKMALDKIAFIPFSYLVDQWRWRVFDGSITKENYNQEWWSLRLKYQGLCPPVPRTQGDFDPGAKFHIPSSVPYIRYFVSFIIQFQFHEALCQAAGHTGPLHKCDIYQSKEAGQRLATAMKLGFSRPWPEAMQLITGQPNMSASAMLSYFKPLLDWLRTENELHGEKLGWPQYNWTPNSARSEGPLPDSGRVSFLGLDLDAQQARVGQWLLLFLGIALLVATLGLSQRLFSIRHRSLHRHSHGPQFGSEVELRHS
Cytochrome P450 2D6, sequence (P10635 whole entry): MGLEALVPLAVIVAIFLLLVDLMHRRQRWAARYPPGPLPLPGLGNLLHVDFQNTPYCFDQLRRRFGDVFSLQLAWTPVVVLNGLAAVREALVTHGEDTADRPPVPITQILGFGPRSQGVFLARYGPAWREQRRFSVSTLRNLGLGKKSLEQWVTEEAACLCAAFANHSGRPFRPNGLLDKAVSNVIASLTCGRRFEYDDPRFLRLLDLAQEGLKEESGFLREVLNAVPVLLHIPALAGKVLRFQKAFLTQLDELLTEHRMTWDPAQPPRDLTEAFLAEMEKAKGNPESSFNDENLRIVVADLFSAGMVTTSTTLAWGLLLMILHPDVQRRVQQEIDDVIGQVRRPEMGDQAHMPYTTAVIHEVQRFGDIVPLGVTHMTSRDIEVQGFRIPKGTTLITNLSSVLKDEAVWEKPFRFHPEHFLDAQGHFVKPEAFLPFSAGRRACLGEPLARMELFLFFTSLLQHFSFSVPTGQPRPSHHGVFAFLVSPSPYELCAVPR

| Structure (SMILES) | IC50 [1] | inhibition [1] | IC50 [2] | inhibition [3] | inhibition [4] | IC50 [5] | inhibition [6] | IC50 [7] | inhibition [8] | inhibition [9] | inhibition [10] | inhibition [11] | inhibition [12] |
| --- | --- | --- | --- | --- | --- | --- | --- | --- | --- | --- | --- | --- | --- |
| Oc1nc(SCc2ccc(Cl)cc2)nc2c1CCC2 | 0.7 µM | Dose-dependent effect | > 20 µM | < 10% | < 10% | > 20 µM | < 10% | 19 µM | < 10% | < 10% | < 10% | > 10% | > 10% |
| Cc1ccc(CSc2nc(O)c3c(n2)CCC3)cc1 |  | Dose-dependent effect |  | 20% | < 10% |  | < 10% |  | < 10% | < 10% | > 10% | > 10% | > 10% |
| Cc1cc(CNC(=O)c2cc(C(=O)NCc3ccc(F)c(C)c3)ncn2)ccc1F |  |  | > 20 µM |  |  | > 20 µM |  | > 20 µM |  |  |  |  |  |
| COC(=O)c1ccc(CSc2nc3c(c(=O)[nH]2)CCC3)cc1 | 2.3 µM |  | > 20 µM | < 10% | < 10% | > 20 µM | < 10% | > 20 µM | < 10% | < 10% | < 10% | > 10% | > 10% |
| Cn1c(=O)n(Cc2ccc(C(=O)O)cc2)c(=O)c2cc(C#CCc3ccccc3)ccc21 |  |  | > 2.5 µM |  |  | > 2.5 µM |  | > 2.5 µM |  |  |  |  |  |
